Measurements published in ChEMBL document CHEMBL1156477, “Small-molecule-mediated rescue of protein function by an inducible proteolytic shunt” (Proc Natl Acad Sci U S A, 2007).
The source made the active and inactive calls. The rule behind the calls is not given here.

Tested on: SYF
Test: Effect on proliferation of mouse SYF cells expressing FRB3-ubiquitin-C-v-src construct at 100 nM after 24 hsr by MTT assay
Assay type: functional, cell-based
Method in brief: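 SYF cells (DMEM/10% FBS, 37°C, 5% CO2) transfected via FuGENE-6 with construct 1 plus v-Src cleavage construct; after 24 h expression, trypsinized, ~1 × 10^4 cells replated with rapamycin (100 nM) or DMSO; MTT proliferation assay performed after a further 24 h.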

SMILES: CO[C@H]1C[C@@H]2CC[C@@H](C)[C@@](O)(O2)C(=O)C(=O)N2CCCC[C@H]2C(=O)O[C@H]([C@H](C)C[C@@H]2CC[C@@H](O)[C@H](OC)C2)CC(=O)[C@H](C)/C=C(\C)[C@@H](O)[C@@H](OC)C(=O)[C@H](C)C[C@H](C)/C=C/C=C/C=C/1C
- Activity: Active
